rRNA inh HTS – reduced GFP signal of wild-type E. coli, primary screen, bacterial rRNA inhibitor project, GFP/RFP fluorescence, OD600, single point; GFP signal change (wild-type ribosome), % (concentration not given with the values); 1.6% of 350,000 active; E. coli WT GFP vs humanized-ribosome RFP mutants, 24 h; stronger effect = lower value; DMSO median 0, no signal -100;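 active means significant combined selectivity score with lowered wild-type GFP, culture density cut under 30%, mutant RFP and density less affected; inactive means any of these conditions unmet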
S100A4 inh HTS – inhibitors of S100A4-myosin IIA peptide binding, primary screen, biochemical, fluorescence polarization, TAMRA-MyoIIA peptide; inhibition, % at 10.7 µM; 0.14% of 360,000 active; AID 652163, 2013;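 active means mean inhibition of at least 70% across replicates, with every replicate also reaching that level; inconclusive means mean inhibition reaches 70% but some replicates fall short; inactive means mean inhibition below 70%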
Target sequence (P26447 whole entry, looked up): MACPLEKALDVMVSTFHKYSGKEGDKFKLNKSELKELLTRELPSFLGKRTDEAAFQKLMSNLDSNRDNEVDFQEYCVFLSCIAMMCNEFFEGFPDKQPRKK
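assay system = human S100A4 monomer with TAMRA-labelled myosin IIA peptide | also added = labelled myosin peptide probe, 5 nM | incubation = 5 min between mix addition and reading | control set = DMSO and TFP controls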
DENV2 CPE rescue – inhibitors of DENV2 cytopathic effect, primary screen, cell-based, plate reader, single concentration; DENV2-infected cells, cytopathic effect rescue; CPE inhibition, % at 9.99 µM; 1.7% of 350,000 active; in the data active means CPE inhibition above about 20%, passing the limit was not always enough; inconclusive means no clear call, values can overlap the other calls; tested in BHK-21 cells;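 further: 0% = median of neutral control wells and 100% = median of positive control wells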
PfHsp90 yeast 2 – growth inhibition of PfHsp90-expressing yeast, primary screen, antimalarial PfHsp90 inhibitor project, S. cerevisiae, BacTiter-Glo luminescence, single point, set 2; BacTiter-Glo ATP, 48 h; yeast lacking PDR1 and PDR3 efflux regulators; inhibition, % at 9.4 µM; 0.32% of 310,000 active; AID 504621, 2011;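 active means every replicate shows inhibition above about 80%, whatever the replicate mean, limit read from the data; inconclusive means mean inhibition reaches the set limit but some replicate falls short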;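 further: 0% = DMSO neutral controls and 100% = 20 µM radicicol positive controls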
MLL AF4-AF9 inh – inhibitors of AF4 peptide binding to AF9, primary screen, biochemical, AlphaScreen, biotin-AF4 peptide, FLAG-AF9, single point | Protein AF-9 (Homo sapiens), P42568 | inhibition, % at 10 µM | 0.47% of 350,000 active | AID 651704, 2012;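 active means every replicate reaching a set inhibition limit, whatever the replicate mean, cut at about 25% in these data; inconclusive means mean inhibition reaches that limit but some replicates miss it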;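 further: 0% = plate neutral control median and 100% = total signal loss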
Target sequence (P42568 whole entry, looked up): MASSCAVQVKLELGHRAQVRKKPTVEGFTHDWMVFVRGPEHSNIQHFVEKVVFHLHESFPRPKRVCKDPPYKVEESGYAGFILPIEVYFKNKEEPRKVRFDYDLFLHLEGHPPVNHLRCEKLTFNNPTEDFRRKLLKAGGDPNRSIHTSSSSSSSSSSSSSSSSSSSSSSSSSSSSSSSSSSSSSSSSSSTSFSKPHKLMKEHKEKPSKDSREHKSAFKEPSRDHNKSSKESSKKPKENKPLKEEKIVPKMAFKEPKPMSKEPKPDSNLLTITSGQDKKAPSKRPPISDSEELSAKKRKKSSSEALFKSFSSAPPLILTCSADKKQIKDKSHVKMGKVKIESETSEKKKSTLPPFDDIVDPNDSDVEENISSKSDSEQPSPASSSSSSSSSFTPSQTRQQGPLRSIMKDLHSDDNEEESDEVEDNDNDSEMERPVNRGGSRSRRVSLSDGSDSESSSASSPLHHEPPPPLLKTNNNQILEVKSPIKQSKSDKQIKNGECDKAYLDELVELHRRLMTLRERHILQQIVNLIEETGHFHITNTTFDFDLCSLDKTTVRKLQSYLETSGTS
Cneo AK release – Cryptococcus neoformans cell lysis inducers, primary screen, AK release luminescence, single concentration | C. neoformans lysis, adenylate kinase release luminescence, 4 h; normalised: neutral wells 0, clomiphene wells 100 | lysis activity, % at 15 µM | 0.2% of 360,000 active | AID 651654, 2012;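 active means mean lysis activity across replicates of at least 80%, whatever share of replicates individually reach that level; inactive means mean lysis activity below 80%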
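Test system: log-phase Cryptococcus neoformans yeast cells. Input: 5 × 10^6 yeast cells/mL. Medium: fresh YPD growth medium. Doses: single dose. Incubation: static 4 h at 37 °C with compound, 1 h detection. Measured by: luminescent adenylate kinase detection reagent. Read-out: signal increase indicating cell lysis. Benchmarks: Clomiphene.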
Numbers without * were called inactive; ? = inconclusive; nt = no result given. Hits are enriched below; roughly 3.2% of the tested compounds scored in any of these assays.

SMILES	rRNA inh HTS	S100A4 inh HTS	DENV2 CPE rescue	PfHsp90 yeast 2	MLL AF4-AF9 inh	Cneo AK release
C/C=C/c1ccc2c(c1)O[C@H](CN(C)C(=O)c1ccc(F)cc1)[C@@H](C)CN([C@@H](C)CO)S2(=O)=O	0	-7	7	nt	-1	-19
O=c1c2ccccc2nc(/C=C/c2cccnc2)n1CCc1ccccc1	-27	18	-18	-2	20	-8
O=C1NC[C@H](c2ccccc2)OC(=O)[C@@H](Cc2ccc(F)cc2)CC/C=C/C[C@@H]1CC(=O)N(CCO)Cc1ccccc1	-20	0	47*	-6	1	-4
COc1ccc(S(=O)(=O)Nc2ccc3c(c2)C(=O)N([C@@H](C)CO)C[C@H](C)[C@@H](CN(C)C(=O)Cc2ccccc2)OCCCC[C@H](C)O3)cc1	-2	-2	68*	nt	1	-1
CC(C)CC#Cc1cnc2c(c1)C(=O)N([C@H](C)CO)C[C@@H](C)[C@@H](CN(C)C(=O)c1ccc3c(c1)OCO3)O2	2	0	-2	nt	0	89*
COc1ccc(NC(=O)Nc2ccc3c(c2)C(=O)N([C@@H](C)CO)C[C@@H](C)[C@@H](CN(C)C(=O)c2ccccc2)OCCCC[C@@H](C)O3)cc1	-4	15	-6	nt	0	2
O=C(NCc1cccnc1)c1ccc(COc2ccc3c(c2)CCC3)o1	-21*	-4	4	18	2	3
COc1ccccc1NC(=O)N[C@@H]1CC[C@@H](CCn2cc(C3(O)CCCC3)nn2)O[C@H]1CO	3	7	1	nt	2	94*
C[C@H]1CN([C@@H](C)CO)C(=O)c2cc(NC(=O)CCCN(C)C)ccc2O[C@H]1CN(C)C(=O)Nc1cccc2ccccc12	1	4	1	nt	-2	-1
OC[C@@H]1[C@@H](c2ccc(-c3cccc(F)c3)cc2)[C@@H]2CN(Cc3cncnc3)CCCCN12	-1	-5	47*	nt	7	1
COc1ccc(Cl)cc1NC(=O)NCC1CCN(C(=O)OC(C)(C)C)CC1	-20*	5	-8	-9	-1	-4
CCNC(=O)Nc1ccc2c(c1)C(=O)N(C)[C@@H]1CC[C@H](CC(=O)N[C@@H](C)c3ccccc3)O[C@@H]1CO2	-2	-3	?	nt	-3	193*
CCOC(=O)C1CCN(c2ncnc3c2nnn3Cc2ccccc2Cl)CC1	-20*	2	9	13	1	-1
CCc1cccc(OCCN2CCCC2)c1	0	6	50*	-16	4	nt
CCOC(=O)c1sc2nc(NC(=O)C3CC3)sc2c1C	-3	-5	9	-30	-21	-1
CC(=O)N(C)C[C@H]1OCc2ccccc2-c2c(n(C)c3ccccc23)C(=O)N([C@H](C)CO)C[C@H]1C	0	2	34*	nt	-2	-1
CC(=O)c1cnc2nc(SCc3ccc(Cl)cc3)nn2c1C	-36	1	1	0	-2	3
COC(=O)C[C@@H]1C=C[C@H](NC(=O)c2ccccc2)[C@H](CO)O1	1	5	-7	nt	-2	10
O=C(NCC[C@@H]1CC[C@@H](NS(=O)(=O)c2cccc(F)c2)[C@@H](CO)O1)Nc1cc(F)ccc1F	-4	5	24*	nt	2	-1
Cc1cccc(C)c1NC(=O)NC1(C(=O)N2CCCCC2)CCCCC1	2	9	-3	14	-2	3
CN(C)C(=O)c1ccc(-c2ccc([C@H]3[C@H](CO)N4CCCCN(CCC(F)(F)F)C[C@@H]34)cc2)cc1	-2	-1	12	nt	6	96*
COc1ccc(S(=O)(=O)N(C)C[C@@H]2Oc3ccc(NC(=O)CCCCCC(=O)Nc4ccccc4N)cc3C(=O)N([C@@H](C)CO)C[C@@H]2C)cc1	-3	5	36*	nt	-2	nt
c1ccc(CNc2ncnc3scc(-c4cccs4)c23)nc1	-27*	2	7	-2	-2	-2
COc1ccc(C(O)c2nc(-c3cc(F)cc(F)c3)cs2)cc1 (configuration not stated)	-9	8	-7	nt	0	-2
C[C@@H]1CN([C@H](C)CO)C(=O)Cc2cc(NC(=O)Nc3ccccc3)ccc2O[C@@H]1CN(C)C(=O)Nc1ccc(F)cc1	4	-47	18	nt	-1	2
SMILES	rRNA inh HTS	S100A4 inh HTS	DENV2 CPE rescue	PfHsp90 yeast 2	MLL AF4-AF9 inh	Cneo AK release
O=C(Nc1cccc(S(=O)(=O)N2CCCCC2)c1)c1cc2ccccc2o1	-24*	-11	-4	12	6	-2
COc1ccc(C(CCNCc2ccc(OC(C)C)cc2)C(C)C)cc1 (configuration not stated)	-48*	-20	-26	nt	?	3
CC(C)NC(=O)N1CC[C@@H]2[C@@H](CO)N(C)c3ccc(-c4cccc(F)c4)cc3[C@@H]21	3	nt	-16	nt	nt	92*
C[C@@H]1CN([C@H](C)CO)S(=O)(=O)c2ccc(-c3cccc(C#N)c3)cc2O[C@@H]1CN(C)C(=O)c1cccnc1	-5	7	5	nt	0	0
CO[C@@H]1CN(C)C(=O)c2cc(NC(=O)c3cccc(F)c3)ccc2OC[C@H](C)N(C(C)=O)C[C@@H]1C	-6	nt	nt	nt	nt	nt
CCCNC(=O)N1CC2(C1)[C@H](c1ccccc1)[C@@H](CO)N2C(=O)CC1CC1	1	7	18	nt	-2	nt
COc1ccc(-c2[nH]ncc2CN2CCCC(C(=O)c3ccc(OC)cc3OC)C2)cc1 (configuration not stated)	7	-6	nt	-4	6	nt
CN/N=C(\Cc1nc2ccccc2[nH]1)c1ccc([N+](=O)[O-])cc1	-22*	0	8	4	8	nt
O=C(NCCCCc1ccccc1)c1ccccc1F	-18	-9	7	-12	2	-3
CC[C@]1(C(=O)OC)[C@H]2C(=O)N(Cc3ccccc3)C(=O)[C@H]2[C@H]2CN=C(SCc3ccc(C)cc3)N21	-35	3	-8	-8	1	2
O=C(C[C@H]1C=C[C@@H](NC(=O)CN2CCOCC2)[C@H](CO)O1)NC1CCCCC1	1	-8	-9	nt	-4	-3
CCCN(C)C[C@H]1Oc2cc(C#CC3CCCCC3)ccc2S(=O)(=O)N([C@@H](C)CO)C[C@H]1C	3	nt	nt	nt	nt	nt
COc1ccc(CN(C)C[C@H]2OCCCC[C@@H](C)Oc3ccc(NS(=O)(=O)c4ccccc4)cc3C(=O)N([C@H](C)CO)C[C@H]2C)cc1	5	-17	7	nt	8	1
CC1CCCC(NC(=O)COC(=O)Cc2ccc(Cl)cc2)C1C (configuration not stated)	-11	-8	-2	24	-1	0
COc1ccc(S(=O)(=O)N2CCCCN3[C@H](CO)[C@H](c4ccc(C5=CCCC5)cc4)[C@@H]3C2)cc1	0	nt	141*	nt	nt	-1

Compound activity as filed in PubChem BioAssay.
